Experiments:
Type in all cases: functional
A498 = experiment: Cytotoxicity against human A498 cells assessed as cell growth at 10 uM after 48 hrs by SRB assay; conditions: A498, 48 h, read-out: Activity
Outline: (§1)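 NCI-60 single-dose screen. Cell lines grown in RPMI 1640 with 5% FBS and 2 mM L-glutamine, plated at 5000–40,000 cells/well according to doubling time, then preincubated 24 h at 37 °C in 5% CO2. Compounds dissolved in DMSO, tested at 10^-5 M for 48 h. Adherent cells fixed with cold TCA (10% final) and stained with 0.4% SRB in 1% acetic acid. Growth expressed as percent of untreated control.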

SN12C = experiment: Cytotoxicity against human SN12C cells assessed as cell growth at 10 uM after 48 hrs by SRB assay; conditions: read-out: Activity; outline: as §1
HOP-92 = experiment: Cytotoxicity against human HOP92 cells assessed as cell growth at 10 uM after 48 hrs by SRB assay; conditions: HOP-92, 48 h, read-out: Activity; outline: as §1
A549 = experiment: Cytotoxicity against human A549 cells assessed as cell growth at 10 uM after 48 hrs by SRB assay; conditions: A549, 48 h, read-out: Activity; outline: as §1
KM12 = experiment: Cytotoxicity against human KM12 cells assessed as cell growth at 10 uM after 48 hrs by SRB assay; conditions: KM12, 48 h, read-out: Activity; outline: as §1
SK-MEL-28 = experiment: Cytotoxicity against human SK-MEL-28 cells assessed as cell growth at 10 uM after 48 hrs by SRB assay; conditions: SK-MEL-28, 48 h, read-out: Activity; outline: as §1
DU-145 = experiment: Cytotoxicity against human DU145 cells assessed as cell growth at 10 uM after 48 hrs by SRB assay; conditions: DU-145, 48 h, read-out: Activity; outline: as §1
LOX IMVI = experiment: Cytotoxicity against human LOXIMVI cells assessed as cell growth at 10 uM after 48 hrs by SRB assay; conditions: read-out: Activity; outline: as §1
T47D = experiment: Cytotoxicity against human T47D cells assessed as cell growth at 10 uM after 48 hrs by SRB assay; conditions: read-out: Activity
Outline: (§2)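 NCI-60 single-dose screen at 10^-5 M. Adherent lines are grown in RPMI 1640 with 5% FBS and 2 mM L-glutamine, seeded at 5000–40,000 cells/well by doubling time, and preincubated 24 h at 37 °C in 5% CO2. Drug is added from DMSO stock diluted in medium, then 48 h. Cells are fixed in cold TCA (final 10%) for 60 min and stained with 0.4% SRB in 1% acetic acid. Growth is expressed as % of untreated control using time-zero plates.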

[1] = Cytotoxicity against human NCI-ADR-RES cells assessed as cell growth at 10 uM after 48 hrs by SRB assay; conditions: read-out: Activity; outline: as §1
ACHN = experiment: Cytotoxicity against human ACHN cells assessed as cell growth at 10 uM after 48 hrs by SRB assay; conditions: read-out: Activity; outline: as §1
CAKI-1 = experiment: Cytotoxicity against human CAKI-1 cells assessed as cell growth at 10 uM after 48 hrs by SRB assay; conditions: CAKI-1, 48 h, read-out: Activity; outline: as §1
OVCAR-8 = experiment: Cytotoxicity against human OVCAR8 cells assessed as cell growth at 10 uM after 48 hrs by SRB assay; conditions: OVCAR-8, 48 h, read-out: Activity; outline: as §1
HL-60(TB) = experiment: Cytotoxicity against human HL-60(TB) cells assessed as cell growth at 10 uM after 48 hrs by SRB assay; conditions: HL-60, 48 h, read-out: Activity
Outline: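 NCI-60 single-dose screen: cells grown in RPMI 1640 with 5% FBS and 2 mM L-glutamine, plated at 5000–40,000 cells/well, preincubated 24 h at 37 °C, 5% CO2. Compound dissolved in DMSO, tested at 10^-5 M for 48 h. Cells TCA-fixed, sulforhodamine B stained. Growth expressed as percent of untreated control, referenced to time-zero plates.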

K562 = experiment: Cytotoxicity against human K562 cells assessed as cell growth at 10 uM after 48 hrs by SRB assay; conditions: K562, 48 h, read-out: Activity; outline: as §1
OVCAR-3 = experiment: Cytotoxicity against human OVCAR3 cells assessed as cell growth at 10 uM after 48 hrs by SRB assay; conditions: OVCAR-3, 48 h, read-out: Activity; outline: as §1
PC-3 = experiment: Cytotoxicity against human PC3 cells assessed as cell growth at 10 uM after 48 hrs by SRB assay; conditions: PC-3, 48 h, read-out: Activity; outline: as §1
Malme-3M = experiment: Cytotoxicity against human MALME-3M cells assessed as cell growth at 10 uM after 48 hrs by SRB assay; conditions: read-out: Activity; outline: as §1
NCI-H322M = experiment: Cytotoxicity against human NCI-H322M cells assessed as cell growth at 10 uM after 48 hrs by SRB assay; conditions: read-out: Activity; outline: as §1
MDA-MB-435 = experiment: Cytotoxicity against human MDA-MB-435 cells assessed as cell growth at 10 uM after 48 hrs by SRB assay; conditions: MDA-MB-435, 48 h, read-out: Activity; outline: as §1
NCI-H522 = experiment: Cytotoxicity against human NCI-H522 cells assessed as cell growth at 10 uM after 48 hrs by SRB assay; conditions: NCI-H522, 48 h, read-out: Activity; outline: as §1
NCI-H226 = experiment: Cytotoxicity against human NCI-H226 cells assessed as cell growth at 10 uM after 48 hrs by SRB assay; conditions: NCI-H226, 48 h, read-out: Activity; outline: as §1
[2] = Cytotoxicity against human Hs578T cells assessed as cell growth at 10 uM after 48 hrs by SRB assay; conditions: Hs-578T, read-out: Activity; outline: as §1
UACC-62 = experiment: Cytotoxicity against human UACC62 cells assessed as cell growth at 10 uM after 48 hrs by SRB assay; conditions: UACC-62, 48 h, read-out: Activity; outline: as §2
RXF 393 = experiment: Cytotoxicity against human RXF393 cells assessed as cell growth at 10 uM after 48 hrs by SRB assay; conditions: RXF 393, 48 h, read-out: Activity; outline: as §1
SK-MEL-2 = experiment: Cytotoxicity against human SK-MEL-2 cells assessed as cell growth at 10 uM after 48 hrs by SRB assay; conditions: SK-MEL-2, 48 h, read-out: Activity; outline: as §1
COLO 205 = experiment: Cytotoxicity against human COLO205 cells assessed as cell growth at 10 uM after 48 hrs by SRB assay; conditions: COLO 205, 48 h, read-out: Activity; outline: as §1
[3] = Cytotoxicity against human OVCAR5 cells assessed as cell growth at 10 uM after 48 hrs by SRB assay; conditions: OVCAR-5, 48 h, read-out: Activity; outline: as §1
SF-295 = experiment: Cytotoxicity against human SF295 cells assessed as cell growth at 10 uM after 48 hrs by SRB assay; conditions: SF-295, 48 h, read-out: Activity; outline: as §1
[4] = Cytotoxicity against human UACC257 cells assessed as cell growth at 10 uM after 48 hrs by SRB assay; conditions: UACC-257, 48 h, read-out: Activity; outline: as §2
SNB-19 = experiment: Cytotoxicity against human SNB19 cells assessed as cell growth at 10 uM after 48 hrs by SRB assay; conditions: SNB-19, 48 h, read-out: Activity; outline: as §1

| Structure (SMILES) | growth at 10 µM (A498) [%] | growth at 10 µM (SN12C) [%] | growth at 10 µM (HOP-92) [%] | growth at 10 µM (A549) [%] | growth at 10 µM (KM12) [%] | growth at 10 µM (SK-MEL-28) [%] | growth at 10 µM (DU-145) [%] | growth at 10 µM (LOX IMVI) [%] | growth at 10 µM (T47D) [%] | growth at 10 µM [1] [%] | growth at 10 µM (ACHN) [%] | growth at 10 µM (CAKI-1) [%] | growth at 10 µM (OVCAR-8) [%] | growth at 10 µM (HL-60(TB)) [%] | growth at 10 µM (K562) [%] | growth at 10 µM (OVCAR-3) [%] | growth at 10 µM (PC-3) [%] | growth at 10 µM (Malme-3M) [%] | growth at 10 µM (NCI-H322M) [%] | growth at 10 µM (MDA-MB-435) [%] | other results |
| --- | --- | --- | --- | --- | --- | --- | --- | --- | --- | --- | --- | --- | --- | --- | --- | --- | --- | --- | --- | --- | --- |
| CC1=NN(c2cn3c(-c4ccc(Cl)cc4)csc3n2)C(=O)C1 | 74.1 | 90.9 | 73.6 | 79.6 | 105 | 96.3 | 105 | 96.8 | 73.7 | 100 | 89.1 | 79.3 | 94.2 | 92.5 | 71.4 | 106 | 79.4 | 102 | 99.8 | 87.4 | growth at 10 µM (NCI-H522): 84.5%; growth at 10 µM (NCI-H226): 95.4%; growth at 10 µM [2]: 101%; growth at 10 µM (UACC-62): 81.9%; growth at 10 µM (RXF 393): 104%; growth at 10 µM (SK-MEL-2): 104%; growth at 10 µM (COLO 205): 103%; growth at 10 µM [3]: 106%; growth at 10 µM (SF-295): 85.6%; growth at 10 µM [4]: 94.9%; growth at 10 µM (SNB-19): 88% |
| O=C1CC(=O)N(c2cn3c(-c4ccc(Cl)cc4)csc3n2)N1 | 75.2 | 88.4 | 99.4 | 88.9 | 106 | 95.7 | 105 | 96.5 | 87.3 | 99.3 | 102 | 78.9 | 101 | 88.1 | 88.1 | 110 | 90 | 97.1 | 83.3 | 93.7 | growth at 10 µM (NCI-H522): 74.1%; growth at 10 µM (NCI-H226): 103%; growth at 10 µM [2]: 98.3%; growth at 10 µM (UACC-62): 90.1%; growth at 10 µM (RXF 393): 112%; growth at 10 µM (SK-MEL-2): 101%; growth at 10 µM (COLO 205): 101%; growth at 10 µM [3]: 115%; growth at 10 µM (SF-295): 84.4%; growth at 10 µM [4]: 103%; growth at 10 µM (SNB-19): 90.2% |
| Cc1cc(C)n(-c2cn3c(-c4ccccc4)csc3n2)n1 | 111 | 96.5 | 86 | 99 | 104 | 102 | 105 | 91.9 | 87.2 | 95.5 | 83.8 | 77.4 | 95.9 | 105 | 76.8 | 101 | 88.7 | 94.1 | 91.1 | 96.9 | growth at 10 µM (NCI-H522): 88.4%; growth at 10 µM (NCI-H226): 88.3%; growth at 10 µM [2]: 106%; growth at 10 µM (UACC-62): 89.4%; growth at 10 µM (RXF 393): 93.4%; growth at 10 µM (SK-MEL-2): 97.6%; growth at 10 µM (COLO 205): 106%; growth at 10 µM [3]: 95.4%; growth at 10 µM (SF-295): 77.5%; growth at 10 µM [4]: 105%; growth at 10 µM (SNB-19): 96.5% |
